Measurements published in ChEMBL document CHEMBL3576816, “5'-Silylated 3'-1,2,3-triazolyl Thymidine Analogues as Inhibitors of West Nile Virus and Dengue Virus” (J Med Chem, 2015).
Calls of active or inactive are those of the source. The rule behind the calls is not given here.

Experiments:
Dengue virus = experiment: Antiviral activity against Dengue virus infected in BHK pD2-hRucPac-2ATG cells assessed as inhibition of viral replication at 10 uM after 3 days by luciferase reporter gene assay relative to control; format: functional; conditions: for inhibition at 10 µM: 72 h
In short: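 Renilla luciferase-bearing DENV subgenomic replicon BHK cells, kept on 3 μg/mL puromycin, seeded at 1.5 × 10^3/well without selection. Next day, 10 μM final compound in DMSO added to triplicate wells; MPA 1 μM as control inhibitor. After 3 days, medium swapped for live-cell Renilla substrate (1:1000, phenol-red-free DME, 10% FBS). Luminescence read; triplicate mean compared with DMSO-only wells.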

West Nile virus = experiment: Antiviral activity against West Nile virus infected in BHK-WII RepRen1B cells assessed as inhibition of viral replication at 10 uM after 3 days by luciferase reporter gene assay relative to control; format: functional; conditions: for inhibition at 10 µM: 72 h
In short: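 Compound (DMSO, 10 μM final) added next day in triplicate; lycorine 1 μM served as control inhibitor. Three days on, live-cell Renilla substrate (1:1000 in phenol-red-free DME, 10% FBS) replaced medium. Luminescence measured; triplicate means compared with DMSO-alone wells.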

[1] = Cytotoxicity against BHK cells infected with Dengue virus replicon assessed as cell viability at 10 uM after 3 days by CellTiter 96 aqueous one solution cell proliferation assay relative to control; format: cell-based, Mesocricetus auratus; conditions: hamster; for Activity: bhk, 72 h, 10 µM
In short: (§1)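 DENV replicon BHK cells, 1.5 × 10^3/well, plated without antibiotic selection; next day compound in DMSO (10 μM final for screening, or eight serial dilutions), 3 days at 37°C, 5% CO2. Tetrazolium (MTS-type) reagent, absorbance 450 nm, triplicate means versus DMSO wells; CC50 = 50% reduction in proliferation; CC50s mean ± SD of two experiments, top dose 200 μM.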

[2] = Cytotoxicity against BHK cells infected with West Nile virus replicon assessed as cell viability at 10 uM after 3 days by CellTiter 96 aqueous one solution cell proliferation assay relative to control; format: cell-based, Mesocricetus auratus; conditions: hamster; for Activity: bhk, 72 h, 10 µM
In short: as §1, with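 “WNV” for “DENV”, “about 3” for “1.5”, “Tetrazolium” for “Tetrazolium (MTS-type)”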

[3] = molecular target: Human immunodeficiency virus type 1 reverse transcriptase (Human immunodeficiency virus 1) (UniProt Q72547); experiment: Inhibition of HIV1 reverse transcriptase
Human betaherpesvirus 5 = experiment: Antiviral activity against Human cytomegalovirus; format: functional, organism-based
[4] = test system: unidentified influenza virus; experiment: Antiviral activity against Influenzae virus; format: functional, organism-based
Hepatitis C virus = experiment: Antiviral activity against HCV; format: functional, organism-based; conditions: Hepacivirus hominis
[5] = test system: Human immunodeficiency virus 1; experiment: Antiviral activity against HIV1; format: functional, organism-based

| Compound | inhibition at 10 µM (Dengue virus) [%] | inhibition at 10 µM (West Nile virus) [%] | Activity [1] [%] | Activity [2] [%] | inhibition [3] | Activity (Human betaherpesvirus 5) | Activity [4] | Activity (Hepatitis C virus) | Activity [5] | inhibition (Dengue virus) | inhibition (West Nile virus) | viability at 72 h, 10 µM ([1]; BHK cells infected with Dengue virus replicon, read-out: Activity) [%] | viability at 72 h, 10 µM ([2]; BHK cells infected with West Nile virus replicon, read-out: Activity) [%] |
| --- | --- | --- | --- | --- | --- | --- | --- | --- | --- | --- | --- | --- | --- |
| Cc1cn([C@H]2C[C@H](n3nncc3-c3ccc(Oc4ccccc4)cc3)[C@@H](CO)O2)c(=O)[nH]c1=O | 0 | 9 | 100 | 99 |  |  |  |  |  |  |  |  |  |
| Cc1cn([C@H]2C[C@H](NC(=O)c3ccc4ccccc4c3)[C@@H](CO)O2)c(=O)[nH]c1=O | 45 | 0 | 97 | 92 |  |  |  |  |  |  |  |  |  |
| Cc1cn([C@H]2C[C@H](n3nncc3C3CC3)[C@@H](CO)O2)c(=O)[nH]c1=O | 4.7 | 0 | 100 | 97 |  |  |  |  |  |  |  |  |  |
| Cc1cn([C@H]2C[C@H](N3C(=O)CSC3c3c4ccccc4cc4ccccc34)[C@@H](CO)O2)c(=O)[nH]c1=O (mixture of isomers) | 0 | 12 | 96 | 100 |  |  |  |  |  |  |  |  |  |
| Cc1cn([C@H]2C[C@H](n3nncc3-c3cccc4ccccc34)[C@@H](CO[Si](C)(C)C(C)(C)C)O2)c(=O)[nH]c1=O | 99 | 100 | 60 | 8 | inactive | inactive | inactive | inactive | inactive |  |  |  |  |
| Cc1cn([C@H]2C[C@H](n3nncc3-c3ccccc3)[C@@H](CO)O2)c(=O)[nH]c1=O | 0 | 4 | 100 | 99 |  |  |  |  |  |  |  |  |  |
| COc1ccc2cc(C(=O)N[C@H]3C[C@H](n4cc(C)c(=O)[nH]c4=O)O[C@@H]3CO[Si](C)(C)C(C)(C)C)ccc2c1 | 92 | 95 | 8 | 50 | inactive | inactive | inactive | inactive | inactive |  |  |  |  |
| Cc1cn([C@H]2C[C@H](n3nncc3-c3ccc(-c4ccccc4)cc3)[C@@H](CO)O2)c(=O)[nH]c1=O | 2.3 | 23 | 92 | 100 |  |  |  |  |  |  |  |  |  |
| Cc1cn([C@H]2C[C@H](n3cc(-c4ccc(-c5ccccc5)cc4)nn3)[C@@H](CO)O2)c(=O)[nH]c1=O | 10 | 14 | 100 | 100 |  |  |  |  |  |  |  |  |  |
| Cc1cn([C@H]2C[C@H](NC(=O)C(c3ccccc3)(c3ccccc3)c3ccccc3)[C@@H](CO)O2)c(=O)[nH]c1=O | 16 | 0 | 94 | 95 |  |  |  |  |  |  |  |  |  |
| Cc1cn([C@H]2C[C@H](NC(=O)c3ccc4ccccc4n3)[C@@H](CO[Si](C)(C)C(C)(C)C)O2)c(=O)[nH]c1=O | 51 | 24 | 98 | 89 | inactive | inactive | inactive | inactive | inactive |  |  |  |  |
| Cc1cn([C@H]2C[C@H](N3C(=O)CSC3c3ccc4[nH]ccc4c3)[C@@H](CO)O2)c(=O)[nH]c1=O (mixture of isomers) | 13 | 9.7 | 95 | 100 |  |  |  |  |  |  |  |  |  |
| Cc1cn([C@H]2C[C@H](NC(=O)c3cccc4ccccc34)[C@@H](CO)O2)c(=O)[nH]c1=O | 15 | 0 | 98 | 87 |  |  |  |  |  |  |  |  |  |
| Cc1cn([C@H]2C[C@H](n3nncc3COc3ccccc3)[C@@H](CO)O2)c(=O)[nH]c1=O | 0 | 0 | 100 | 96 |  |  |  |  |  |  |  |  |  |
| COc1ccc2cc(-c3cnnn3[C@H]3C[C@H](n4cc(C)c(=O)[nH]c4=O)O[C@@H]3CO)ccc2c1 | 0 | 7.4 | 100 | 100 |  |  |  |  |  |  |  |  |  |
| COc1ccc2cc(-c3cnnn3[C@H]3C[C@H](n4cc(C)c(=O)[nH]c4=O)O[C@@H]3COC3CCCCO3)ccc2c1 (stereo partly specified) | 21 | 1 | 92 | 75 |  |  |  |  |  |  |  |  |  |
| COc1ccc2cc(C(=O)N[C@H]3C[C@H](n4cc(C)c(=O)[nH]c4=O)O[C@@H]3CO)ccc2c1 | 0 | 0 | 100 | 100 |  |  |  |  |  |  |  |  |  |

| Compound | inhibition at 10 µM (Dengue virus) [%] | inhibition at 10 µM (West Nile virus) [%] | Activity [1] [%] | Activity [2] [%] | inhibition [3] | Activity (Human betaherpesvirus 5) | Activity [4] | Activity (Hepatitis C virus) | Activity [5] | inhibition (Dengue virus) | inhibition (West Nile virus) | viability at 72 h, 10 µM ([1]; BHK cells infected with Dengue virus replicon, read-out: Activity) [%] | viability at 72 h, 10 µM ([2]; BHK cells infected with West Nile virus replicon, read-out: Activity) [%] |
| --- | --- | --- | --- | --- | --- | --- | --- | --- | --- | --- | --- | --- | --- |
| COC[C@H]1O[C@@H](n2cc(C)c(=O)n(C)c2=O)C[C@@H]1n1nncc1-c1ccc2cc(OC)ccc2c1 | 0 | 0 | 100 | 100 |  |  |  |  |  |  |  |  |  |
| Cc1cn([C@H]2C[C@H](n3nncc3-c3cccc4ccccc34)[C@@H](CO)O2)c(=O)[nH]c1=O | 0 | 3.3 | 90 | 100 |  |  |  |  |  |  |  |  |  |
| COc1ccc(C(OC[C@H]2O[C@@H](n3cc(C)c(=O)[nH]c3=O)C[C@@H]2n2nncc2-c2ccc3cc(OC)ccc3c2)(c2ccccc2)c2ccc(OC)cc2)cc1 | 46 | 23 | 93 | 93 |  |  |  |  |  |  |  |  |  |
| Cc1cn([C@H]2C[C@H](n3nncc3-c3cc4ccccc4c4ccccc34)[C@@H](CO)O2)c(=O)[nH]c1=O | 0 | 0 | 95 | 100 |  |  |  |  |  |  |  |  |  |
| Cc1cn([C@H]2C[C@H](N=[N+]=[N-])[C@@H](CO[Si](C)(C)C(C)(C)C)O2)c(=O)[nH]c1=O | 3.6 | 17 | 87 | 96 |  |  |  |  |  |  |  |  |  |
| Cc1cn([C@H]2C[C@H](NC(=O)c3c[nH]c4ccccc34)[C@@H](CO)O2)c(=O)[nH]c1=O | 4.3 | 0 | 96 | 97 |  |  |  |  |  |  |  |  |  |
| Cc1cn([C@H]2C[C@H](NC(=O)c3ccc(N4CCOCC4)cc3)[C@@H](CO[Si](C)(C)C(C)(C)C)O2)c(=O)[nH]c1=O |  |  |  |  | inactive | inactive | inactive | inactive | inactive | Active | Active |  |  |
| Cc1ccc(S(=O)(=O)NC(=O)N[C@H]2C[C@H](n3cc(C)c(=O)[nH]c3=O)O[C@@H]2CO[Si](C)(C)C(C)(C)C)cc1 |  |  |  |  | inactive | inactive | inactive | inactive | inactive | Active | Active |  |  |
| Cc1cn([C@H]2C[C@H](n3cc(-c4ccc5[nH]ccc5c4)nn3)[C@@H](CO)O2)c(=O)[nH]c1=O | 8.2 | 0 | 100 | 100 |  |  |  |  |  |  |  |  |  |
| Cc1cn([C@H]2C[C@H](NC(=O)Nc3ccccc3)[C@@H](CO[Si](C)(C)C(C)(C)C)O2)c(=O)[nH]c1=O |  |  |  |  | inactive | inactive | inactive | inactive | inactive | Active | Active |  |  |
| CCOCOC[C@H]1O[C@@H](n2cc(C)c(=O)[nH]c2=O)C[C@@H]1n1nncc1-c1ccc2cc(OC)ccc2c1 | 13 | 0 | 95 | 89 |  |  |  |  |  |  |  |  |  |
| Cc1cn([C@H]2C[C@H](N=[N+]=[N-])[C@@H](CO)O2)c(=O)[nH]c1=O [ZIDOVUDINE] | 0 | 0 |  |  |  |  |  |  |  |  |  | 89 | 83 |
| COc1ccc2cc(-c3cnnn3[C@H]3C[C@H](n4cc(C)c(=O)[nH]c4=O)O[C@@H]3COC(C)=O)ccc2c1 | 0 | 5.3 | 97 | 100 |  |  |  |  |  |  |  |  |  |
| Cc1cn([C@H]2C[C@H](NC(=O)c3c4ccccc4cc4ccccc34)[C@@H](CO)O2)c(=O)[nH]c1=O | 0 | 0 | 95 | 92 |  |  |  |  |  |  |  |  |  |
| Cc1cn([C@H]2C[C@H](n3nncc3C3CCCCC3)[C@@H](CO)O2)c(=O)[nH]c1=O | 10 | 0 | 100 | 100 |  |  |  |  |  |  |  |  |  |
| Cc1cn([C@H]2C[C@H](N3C(=O)CSC3c3ccccc3)[C@@H](CO)O2)c(=O)[nH]c1=O (mixture of isomers) | 0 | 0 | 100 | 99 |  |  |  |  |  |  |  |  |  |
